From ChEMBL document CHEMBL1144873, “An orally bioavailable oxime ether capsid binder with potent activity against human rhinovirus” (J Med Chem, 2003)
Values after ≈ are worked out from the molar mass of the structure shown.

Columns and labels:
[1] = system: rhinovirus A2; assay: Anti-HRV activity against HRV-2 strain; assay type: functional, organism-based, human rhinovirus type 2; details: Rhinovirus A
[2] = system: Human rhinovirus 1A; assay: Anti-HRV activity against HRV-1A strain; assay type: functional, organism-based, human rhinovirus type 1
How it was run: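 Cell-culture cytopathic effect (CPE) inhibition assay adapted from a microplate tissue-culture method. Each test was run in duplicate. EC50 was read both visually and by dye uptake. Results varied by generally no more than one dilution between duplicate runs and between read-out methods.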

[3] = system: KB; assay: (§1) Cellular toxicity in KB cells; assay type: functional; details: Homo sapiens
[4] = system: MRC5; assay: Cellular toxicity in MRC-5 cells; assay type: functional; details: Homo sapiens
[5] = system: rhinovirus B14; assay: Anti-HRV activity against HRV-14 strain; assay type: functional, organism-based, human rhinovirus type 14; details: Rhinovirus B
[6] = system: KB; assay: as §1; assay type: functional; details: Homo sapiens; remark: listed apart in the source
[7] = system: rhinovirus B14; assay: Anti-HRV activity against HRV serotype 14; assay type: functional, organism-based, human rhinovirus type 14; details: Rhinovirus B
[8] = system: rhinovirus A15; assay: Anti-HRV activity against HRV serotype 15; assay type: functional, organism-based; details: Rhinovirus A
[9] = system: rhinovirus A16; assay: Anti-HRV activity against HRV serotype 16; assay type: functional, organism-based; details: Rhinovirus A
[10] = system: rhinovirus A2; assay: Anti-HRV activity against HRV serotype 2; assay type: functional, organism-based, human rhinovirus type 2; details: Rhinovirus A
[11] = system: rhinovirus A29; assay: Anti-HRV activity against HRV serotype 29; assay type: functional, organism-based; details: Rhinovirus A
[12] = system: rhinovirus A39; assay: Anti-HRV activity against HRV serotype 39; assay type: functional, organism-based; details: Rhinovirus A
[13] = system: rhinovirus A45; assay: Anti-HRV activity against HRV serotype 45; assay type: functional, organism-based; details: Rhinovirus A
[14] = system: rhinovirus A51; assay: Anti-HRV activity against HRV serotype 51; assay type: functional, organism-based; details: Rhinovirus A
[15] = system: rhinovirus A59; assay: Anti-HRV activity against HRV serotype 59; assay type: functional, organism-based; details: Rhinovirus A
[16] = system: rhinovirus A63; assay: Anti-HRV activity against HRV serotype 63; assay type: functional, organism-based; details: Rhinovirus A
[17] = system: rhinovirus B70; assay: Anti-HRV activity against HRV serotype 70; assay type: functional, organism-based; details: Rhinovirus B
[18] = system: rhinovirus B72; assay: Anti-HRV activity against HRV serotype 72; assay type: functional, organism-based; details: Rhinovirus B
[19] = system: rhinovirus A85; assay: Anti-HRV activity against HRV serotype 85; assay type: functional, organism-based; details: Rhinovirus A
[20] = system: rhinovirus B86; assay: Anti-HRV activity against HRV serotype 86; assay type: functional, organism-based; details: Rhinovirus B
[21] = system: rhinovirus A89; assay: Anti-HRV activity against HRV serotype 89; assay type: functional, organism-based, human rhinovirus type 89; details: Rhinovirus A
[22] = system: rhinovirus A9; assay: Anti-HRV activity against HRV serotype 9; assay type: functional, organism-based; details: Rhinovirus A
[23] = system: Human rhinovirus sp.; assay: Percent inhibition of 100 HRV strains by the compound at a concentration of 0.064 ug/ml; assay type: functional
[24] = system: KB; assay: Cellular toxicity against KB cells in HRV-14 strain; assay type: functional; details: Homo sapiens

SMILES	EC50 [1] [µg/mL]	EC50 [2] [µg/mL]	EC50 [5] [µg/mL]	CC50 [3] [µg/mL]	CC50 [4] [µg/mL]	CC50 [6] [µg/mL]	further results
CCC/N=C/c1ccc(OCCC2CCN(c3ccc(Cl)nn3)CC2)cc1	6 (≈ 15.5 µM)	4.12 (≈ 10.6 µM)		30 (≈ 77.5 µM)	> 50		
CCO/N=C/c1ccc(OCCC2CCN(c3ccc(Cl)nn3)CC2)cc1		< 0.16	0.002 (≈ 0.00514 µM)		> 50	0.8 (≈ 2.06 µM)	
O=Cc1ccc(OCCC2CCN(c3ccc(Cl)nn3)CC2)cc1	2 (≈ 5.78 µM)	9.72 (≈ 28.1 µM)		20 (≈ 57.8 µM)	> 50		
CN/N=C/c1ccc(OCCC2CCN(c3ccc(Cl)nn3)CC2)cc1	2 (≈ 5.35 µM)	1.01 (≈ 2.7 µM)		10 (≈ 26.7 µM)	> 50		
CC(C)O/N=C/c1ccc(OCCC2CCN(c3ccc(Cl)nn3)CC2)cc1	0.02 (≈ 0.0496 µM)		0.018 (≈ 0.0447 µM)	1 (≈ 2.48 µM)		0.7 (≈ 1.74 µM)	
Clc1ccc(N2CCC(CCOc3ccc(/C=N/OCc4ccccc4)cc3)CC2)nn1	0.9 (≈ 2 µM)		0.4 (≈ 0.887 µM)	0.6 (≈ 1.33 µM)		0.6 (≈ 1.33 µM)	
NNC(=O)c1ccc(OCCC2CCN(c3ccc(Cl)nn3)CC2)cc1	4 (≈ 10.6 µM)	8.52 (≈ 22.7 µM)		20 (≈ 53.2 µM)	> 50		
C=CCO/N=C/c1ccc(OCCC2CCN(c3ccc(Cl)nn3)CC2)cc1	0.006 (≈ 0.015 µM)		0.006 (≈ 0.015 µM)	0.5 (≈ 1.25 µM)		0.4 (≈ 0.998 µM)	
CC(C)S(=O)(=O)n1c(N)nc2ccc(/C(=N/O)c3ccccc3)cc21 [ENVIROXIME]	0.009 (≈ 0.0251 µM)			2 (≈ 5.58 µM)			
Cc1cc(CCCOc2c(C)cc(-c3noc(C(F)(F)F)n3)cc2C)on1 [PLECONARIL]							EC50 [7]: 0.0313 µg/mL (≈ 0.0821 µM); EC50 [8]: 0.0698 µg/mL (≈ 0.183 µM); EC50 [9]: 0.108 µg/mL (≈ 0.283 µM); EC50 [10]: 0.0265 µg/mL (≈ 0.0694 µM); EC50 [11]: 0.0454 µg/mL (≈ 0.119 µM); EC50 [12]: 0.0449 µg/mL (≈ 0.118 µM); EC50 [13]: 1.91 µg/mL (≈ 5 µM); EC50 [14]: 0.0304 µg/mL (≈ 0.0797 µM); EC50 [15]: 0.387 µg/mL (≈ 1.02 µM); EC50 [16]: 0.0623 µg/mL (≈ 0.163 µM); EC50 [17]: 0.0539 µg/mL (≈ 0.141 µM); EC50 [18]: 0.469 µg/mL (≈ 1.23 µM); EC50 [19]: 0.034 µg/mL (≈ 0.0892 µM); EC50 [20]: 0.07 µg/mL (≈ 0.184 µM); EC50 [21]: 0.0293 µg/mL (≈ 0.0769 µM); EC50 [22]: 0.0372 µg/mL (≈ 0.0974 µM)

Second part, led by results:

EC50 [1] [µg/mL]	EC50 [2] [µg/mL]	EC50 [5] [µg/mL]	SMILES	CC50 [3] [µg/mL]	CC50 [4] [µg/mL]	CC50 [6] [µg/mL]	further results
0.01 (≈ 0.0261 µM)		0.004 (≈ 0.0105 µM)	CCO/N=C(\C)c1ccc(OCCC2CCN(c3ccc(C)nn3)CC2)cc1	> 1		> 1	
0.004 (≈ 0.00993 µM)		0.01 (≈ 0.0248 µM)	CCCO/N=C/c1ccc(OCCC2CCN(c3ccc(Cl)nn3)CC2)cc1	> 1		0.4 (≈ 0.993 µM)	
> 0.25		0.062 (≈ 0.182 µM)	Cc1ccc(N2CCC(CCOc3ccc(/C=N/O)cc3)CC2)nn1	> 0.25		> 0.25	
< 0.05	< 0.16		CCOC(=O)c1ccc(OCCC2CCN(c3ccc(Cl)nn3)CC2)cc1	50 (≈ 128 µM)	> 50		
0.08 (≈ 0.217 µM)		0.023 (≈ 0.0624 µM)	CO/N=C(\C)c1ccc(OCCC2CCN(c3ccc(C)nn3)CC2)cc1	> 1		> 1	
0.15 (≈ 0.423 µM)		0.004 (≈ 0.0113 µM)	CO/N=C/c1ccc(OCCC2CCN(c3ccc(C)nn3)CC2)cc1	> 1		> 1	
0.4 (≈ 0.993 µM)		0.2 (≈ 0.496 µM)	CC/C(=N\OC)c1ccc(OCCC2CCN(c3ccc(Cl)nn3)CC2)cc1	> 1		0.6 (≈ 1.49 µM)	
0.6 (≈ 1.6 µM)	< 0.16		CCC(=O)c1ccc(OCCC2CCN(c3ccc(Cl)nn3)CC2)cc1	7 (≈ 18.7 µM)	> 50		
	< 0.16	0.0016 (≈ 0.00433 µM)	CCOC(=O)c1ccc(OCCC2CCN(c3ccc(C)nn3)CC2)cc1 [PIRODAVIR]		> 50		EC50 [7]: 0.00365 µg/mL (≈ 0.00988 µM); EC50 [8]: 0.00702 µg/mL (≈ 0.019 µM); EC50 [9]: 0.0152 µg/mL (≈ 0.0412 µM); EC50 [10]: 0.00277 µg/mL (≈ 0.0075 µM); EC50 [11]: 0.00374 µg/mL (≈ 0.0101 µM); EC50 [12]: 0.0018 µg/mL (≈ 0.00487 µM); EC50 [13]: > 5 µg/mL; EC50 [14]: 0.00521 µg/mL (≈ 0.0141 µM); EC50 [15]: 0.00437 µg/mL (≈ 0.0118 µM); EC50 [16]: 0.00083 µg/mL (≈ 0.00225 µM); EC50 [17]: 0.00214 µg/mL (≈ 0.00579 µM); EC50 [18]: 0.0348 µg/mL (≈ 0.0941 µM); EC50 [19]: 0.00472 µg/mL (≈ 0.0128 µM); EC50 [20]: 0.00956 µg/mL (≈ 0.0259 µM); EC50 [21]: 0.0057 µg/mL (≈ 0.0154 µM); EC50 [22]: 0.00205 µg/mL (≈ 0.00555 µM); inhibition at 0.064 µg/mL [23]: 80%; CC50 [24]: > 1 µg/mL
